Screens (PubChem BioAssay)
A selection: hits, their analogues and other compounds. The true share with any hit is near 2.2%.
PvdQ acylase: P. aeruginosa PvdQ acylase inhibition | 340,000 compounds, 0.063% hits | AID 488965 | inhibition, % at 10 µM | purified PvdQ acylase, fluorescence plate reader; in the data active = inhibition above about 30%, passing the limit was not always enough
FN deposit inh: fibronectin deposition inhibition; 350,000 compounds, 0.086% hits; AH1F fibroblasts, Alexa488-fibronectin deposition fluorescence, overnight; inhibition, % at 12.6 µM;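 active = mean inhibition across replicates of 30% or more, regardless of how many single replicates reach that level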
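Schedule: 1 h cell adhesion before compound, then overnight fibronectin incubation; test system: AH1F fibroblast monolayer depositing Alexa488-labelled fibronectin into matrix; quantity: 10000 AH1F cells per well; probe or stimulus: fluorescent fibronectin at 24 nM final; signal: fluorescence, ex 485 nm, em 525 nm; evaluation: percent inhibition as loss of matrix-bound fibronectin fluorescence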
Env fusion inh: HIV envelope-mediated fusion inhibition. 360,000 compounds, 1.1% hits. inhibition, % at 12.3 µM. HeLa-JRFL Env/CEM21 cell fusion, luciferase;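 active = mean replicate inhibition score of at least 50 and every replicate individually at or above 50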
ERp5 inh: inhibitors of human ERp5; Q15084; ERp5 insulin aggregation, absorbance 650 nm, 90 min; inhibition, % at 9.99 µM; 350,000 compounds, 0.05% hits; AID 651711;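 active = mean replicate inhibition above about 25%, with every replicate also reaching it, limit read from the data, passing the limit was not always enough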
Target sequence (Q15084 whole entry, looked up): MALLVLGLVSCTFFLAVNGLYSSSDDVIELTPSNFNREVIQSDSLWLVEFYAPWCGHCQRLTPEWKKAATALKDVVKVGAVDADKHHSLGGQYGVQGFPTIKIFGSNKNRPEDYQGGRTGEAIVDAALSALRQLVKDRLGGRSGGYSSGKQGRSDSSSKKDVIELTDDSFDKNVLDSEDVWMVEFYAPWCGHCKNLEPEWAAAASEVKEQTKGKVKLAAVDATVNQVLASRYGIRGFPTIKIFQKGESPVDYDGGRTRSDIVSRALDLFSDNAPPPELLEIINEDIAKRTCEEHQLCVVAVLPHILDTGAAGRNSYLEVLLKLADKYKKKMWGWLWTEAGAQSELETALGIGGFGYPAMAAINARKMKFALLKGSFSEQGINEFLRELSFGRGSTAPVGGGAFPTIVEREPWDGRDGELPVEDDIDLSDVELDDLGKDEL
PDI inh: inhibitors of human protein disulfide isomerase; P07237; 350,000 compounds, 0.052% hits; inhibition, % at 10 µM; PDI insulin aggregation turbidity, A650, 90 min; AID 588391;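 active = mean inhibition across replicates of 30% or more, whatever share of single replicates reach that level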
rRNA inh HTS: inhibits bacterial ribosomal RNA function over humanized ribosomes; E. coli WT GFP vs humanized-ribosome RFP mutants, fluorescence, 24 h; hits give low values; DMSO median 0, no signal -100; GFP signal change (wild-type ribosome), % (test concentration not listed); 350,000 compounds, 1.6% hits; AID 720706;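 active = significant combined selectivity score with lowered wild-type GFP, culture density cut under 30%, mutant RFP and density less affected; inactive = any of these conditions unmet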
Hits are given with their value; i = inactive; nt = no result shown; [ ] = another dose, or the depositor's remark.

SMILES	PvdQ acylase	FN deposit inh	Env fusion inh	ERp5 inh	PDI inh	rRNA inh HTS
O=C(OCn1ncc(Br)c(Br)c1=O)c1ccccc1Cl	i	nt	nt	i	i	-20.1
O=C(N/N=C/C(Cl)=C/c1ccccc1)c1ccccn1	i	i	i	i	i	-15
CCCC#Cc1cnc2c(c1)C(=O)N([C@@H](C)CO)C[C@H](C)[C@@H](CN(C)S(C)(=O)=O)O2	nt	i	i	i	nt	i
C[C@@H]1CCCCO[C@@H](CN(C)S(C)(=O)=O)[C@H](C)CN([C@H](C)CO)C(=O)c2cc(NC(=O)c3ccccc3)ccc2O1	nt	nt	i	i	nt	i
COc1ccc(S(=O)(=O)N2CC(=O)Nc3ccccc32)cc1Cl	i	i	i	i	i	-32.9
Cc1ccc(CN(C(=O)c2cc(=O)c3cc(Cl)c(C)cc3o2)C2CCS(=O)(=O)C2)cc1 (stereo unspecified)	i	nt	nt	nt	i	nt
C#Cc1cccc(C(=O)N2CCCC(Nc3cccc(F)c3)C2)c1 (stereo unspecified)	i	i	i	i	i	-33.1
CC(=O)Nc1cccc(-c2ccnc3c2CC(C)(C(=O)Nc2cccc(C(F)(F)F)c2)O3)c1 (stereo unspecified)	nt	30	i	i	i	i
C[C@@H]1CCCCO[C@@H](CN(C)Cc2ccc(C(F)(F)F)cc2)[C@H](C)CN([C@H](C)CO)C(=O)c2cc(NC(=O)Nc3ccc4c(c3)OCO4)ccc2O1	nt	nt	65[16.7 µM]	i	nt	i
COc1ccc(CC(N)c2csc(Nc3nncc4ccccc34)n2)cc1 (stereo unspecified)	nt	i	58	i	i	i
Cc1cccc(-c2nc(CSCC(=O)N3CCN(c4ccccn4)CC3)c(C)o2)c1	i	i	89.3	nt	i	nt
CCC(C)(C)C1CCC(=NNc2nc3ccccc3[nH]2)CC1 (stereo unspecified)	i	i	i	i	i	i
C[C@H]1CN([C@@H](C)CO)S(=O)(=O)c2ccc(-c3cccc(C#N)c3)cc2O[C@@H]1CN(C)C(=O)C1CC1	nt	i	i	i	nt	i
COCC(=O)N(C)C[C@H]1Oc2cc(C3=CCCCC3)ccc2S(=O)(=O)N([C@@H](C)CO)C[C@@H]1C	nt	nt	i	i	nt	i
C[C@@H]1CN([C@H](C)CO)C(=O)c2c(c3ccccc3n2C)-c2ccccc2CO[C@H]1CN(C)S(=O)(=O)c1ccc(C(F)(F)F)cc1	nt	i	nt	i	nt	i
Cn1c(O)c(/C=C2\C=Nc3ccccc32)sc1=Nc1ccc(C(=O)O)cc1	i	i	i	i	54.2	i
N#Cc1ccc(-c2nc3ccc(Br)cn3c2Cc2ccsc2)cc1	nt	i	i	i	nt	i
CCOc1ccc(/C=C(\C(=O)O)c2ccc(S(=O)(=O)N3CCCCC3)s2)cc1OC	i	i	i	i	i	-23.0
CCCOc1ccc(N2C(=O)CC(N(CCOC34CC5CC(CC(C5)C3)C4)C(C)=O)C2=O)cc1 (stereo unspecified)	i	i	57.1	i	i	i
COc1cc(/C=N/NS(=O)(=O)c2ccc(C(C)(C)C)cc2)cc([N+](=O)[O-])c1O	i	nt	i	i	i	-36.2
CN(C)C(=O)C[C@H]1CC[C@@H]2[C@H](COC[C@H](O)CN2CC2CCCC2)O1	nt	i	nt	i	nt	i
O=C(NCC[C@@H]1CC[C@H](NC(=O)C2CCCCC2)[C@H](CO)O1)c1cnccn1	nt	i	i	i	nt	i
COc1ccccc1N1CCN(C(=O)c2oc3ccc(F)cc3c2C)CC1	i	i	nt	i	i	-36
Cc1ccc(S(=O)(=O)NC(=O)C2(C)CCN2C(=O)CCc2ccc(Cl)cc2Cl)cc1 (stereo unspecified)	nt	i	i	i	i	i
Cc1ccn2c(NC3CCCC3)c(-c3ccncc3)nc2c1	i	i	i	i	i	i
SMILES	PvdQ acylase	FN deposit inh	Env fusion inh	ERp5 inh	PDI inh	rRNA inh HTS
COc1cc(C2C(C#N)=C(N)Oc3cc4c(cc32)OCO4)cc(OC)c1OC (stereo unspecified)	i	nt	i	i	i	i
O=C(C[C@@H]1CC[C@H](NC(=O)C2CCOCC2)[C@@H](CO)O1)NCC1CC1	nt	nt	nt	i	nt	i
O=C(Cc1cccs1)N1CCCC(c2nc3c(nnn3Cc3ccc(F)cc3)c(=O)[nH]2)C1 (stereo unspecified)	i	i	i	nt	i	nt
C[C@@H]1CCCCO[C@H](CN(C)C(=O)c2ccncc2)[C@@H](C)CN([C@@H](C)CO)C(=O)c2cc(NC(=O)CCC(F)(F)F)ccc2O1	nt	i	i	nt	nt	i
CCNC(=O)C[C@H]1CC[C@@H]2[C@H](COc3ccc(NC(=O)Nc4cccc(OC)c4)cc3C(=O)N2C)O1	nt	i	i	nt	nt	i
Cc1nc2ccc(C(=O)N3c4ccccc4N=C(c4ccc(C(F)(F)F)cc4)C3C(=O)NC(C)(C)C)cc2[nH]1 (stereo unspecified)	nt	i	88.9	i	nt	i
CC(C)(C)c1ccc(Cn2nnc3c(=O)[nH]c(C4CCN(C(=O)Cc5cccs5)CC4)nc32)cc1	i	i	72.3	nt	i	nt
CC(C)CC#Cc1ccc2c(c1)O[C@H](CN(C)Cc1cccnc1)[C@@H](C)CN([C@H](C)CO)S2(=O)=O	nt	i	i	i	nt	i
CCCCC(=O)OC1CCC2C3CCc4cc(O)ccc4C3CCC12C (stereo unspecified)	i	i	i	i	71	nt
CS(=O)(=O)N(CC(=O)Nc1ccc(CC#N)cc1)c1ccc(C23CC4CC(CC(C4)C2)C3)cc1	i	nt	nt	i	i	i
O=C(NCC[C@@H]1CC[C@@H](NC(=O)C2CCCCC2)[C@H](CO)O1)c1cnccn1	nt	i	i	i	nt	i
O=C(c1cc(COc2cccc(C(F)(F)F)c2)on1)N1CCC(c2ccncc2)CC1	i	nt	72	i	i	i
NNC(=S)NC1CC2CC1C1C=CCC21 (stereo unspecified)	i	i	i	i	i	-21
O=C(CN1C(=O)c2ccccc2S1(=O)=O)c1ccccc1	i	nt	nt	nt	i	nt
CCOC(=O)CCCn1ncn2c(cc3occc32)c1=O	33	nt	i	nt	i	nt
COc1ccc(N2C(=O)c3ccccc3NC(=O)C2C(=O)NCCc2ccccc2F)cc1 (stereo unspecified)	nt	nt	58	i	nt	i
COc1ccc2cc(C[C@@H]3CC[C@@H](CO)O3)ccc2c1	i	i	i	i	i	-23
CN1C(=O)C2(c3ccccc31)N(C)CC(c1ccccn1)C21SC(=S)N(Cc2ccco2)C1=O (stereo unspecified)	i	i	i	nt	i	nt
Cc1ccc(S(=O)(=O)N(C)C[C@@H]2Oc3ccc(NC(=O)CCCCCC(=O)Nc4ccccc4N)cc3C(=O)N([C@@H](C)CO)C[C@H]2C)cc1	nt	nt	nt	i	nt	i
Nc1nc(N)nc(-c2ccc(Oc3ccccc3)cc2)n1	i	nt	nt	i	i	-34
O=C1C(=O)c2ccccc2C(O)=C1c1cccc([N+](=O)[O-])c1	i	i	i	i	i	-24.4
C[C@H]1CN(C)C(=O)Cc2cc(NS(C)(=O)=O)ccc2O[C@@H]1CN(C)S(C)(=O)=O	nt	i	nt	nt	nt	i
O=C(c1ccncc1)N1CC(=O)N2[C@H](C1)[C@H](c1ccc(C#CCC3CCCC3)cc1)[C@@H]2CO	nt	nt	nt	nt	nt	i
